pEC50, pKi: −log10 of the molar value. Calls of active or inactive are those of the source. The calls are words filed in the database; no cut-off is given here. Some results are limits rather than exact numbers.

Consider eight compounds from ChEMBL document CHEMBL2331304, “N1,N3-disubstituted uracils as nonnucleoside inhibitors of HIV-1 reverse transcriptase” (Bioorg Med Chem, 2013).

Series [1] has as its system Influenza A virus. Put plainly: Antiviral activity against Influenza A virus H3N2. Format: functional, organism-based.
Series [2] concerns Punta Toro virus. As to the kind of experiment: Antiviral activity against Punta Toro virus. The format is functional, organism-based.
The subject of series [3] is Mammalian orthoreovirus 1. Put plainly: Antiviral activity against Reovirus 1. The format is functional, organism-based.
Series [4] has as its system Vaccinia virus. Put plainly: Antiviral activity against Vaccinia virus. The format is functional, organism-based. To be noted: Orthopoxvirus vaccinia.
Series [5] has as its system Influenza A virus. As to the kind of experiment: Antiviral activity against Influenza A virus H1N1. Format: functional, organism-based.
The test system of series [6] is MT4. Put plainly: Cytotoxicity against human MT4 cells after 4 days by MTT assay. To be noted: mt4, 96 h. The format is cell-based. For orientation: Formazan colour is commonly taken as a measure of viable cells.
The subject of series [7] is Sindbis virus. Put plainly: Antiviral activity against Sindbis virus. Format: functional, organism-based.
In series [8] the test system is Human alphaherpesvirus 1. As to the kind of experiment: Antiviral activity against Human herpesvirus 1. The format is functional, organism-based. In outline: (§1)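 Confluent HEL, Vero, HeLa or MDCK monolayers (cell type per virus not specified) were inoculated with 100 CCID50 of virus, with a range of compound concentrations. Strains were HSV-1 KOS and TK− ACV-resistant KOS, HSV-2 Lyons and G, and HCMV AD-169 and Davis. Cytopathicity or plaques were scored once complete in untreated infected controls.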

The test system of series [9] is Influenza B virus. As to the kind of experiment: Antiviral activity against influenza B virus. The format is functional, organism-based.
Series [10] relates to Human alphaherpesvirus 2. Put plainly: Antiviral activity against Human herpesvirus 2. Format: functional, organism-based. Summed up: as §1
The subject of series [11] is Respiratory syncytial virus. As to the kind of experiment: Antiviral activity against Respiratory syncytial virus. Format: functional, organism-based.
In series [12] the test system is Feline coronavirus. As to the kind of experiment: Antiviral activity against Feline coronavirus. The format is functional, organism-based.
Series [13] concerns the target Human immunodeficiency virus type 1 reverse transcriptase (Human immunodeficiency virus 1, UniProt Q72547). Put plainly: Non-competitive inhibition of wild type HIV1 reverse transcriptase p66/p51 after 30 mins by liquid scintillation counting.
In series [14] the test system is Human respirovirus 3. Put plainly: Antiviral activity against Parainfluenza virus 3. The format is functional, organism-based.
Series [15] can be described thus: Selectivity index, ratio of CC50 for human MT4 cells to EC50 for HIV1 3B infected in human MT4 cells. Conditions: MT4 cells (uninfected for CC50; HIV-1 3B infected for EC50). Format: toxicity, cell-based.
Series [16] deals with Human immunodeficiency virus 1. Put plainly: Antiviral activity against HIV1 3B infected in human MT4 cells assessed as inhibition of virus-induced cytopathic effect after 4 days by MTT assay. To be noted: Human immunodeficiency virus 1, 3B, MT4, 96 h. Format: functional, organism-based. In outline: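 HIV-1 in MT-4 cells at 1 × 10^5 cells/ml, infected at MOI 0.02 (virus stock titrated as CCID50), then plated immediately onto varying compound concentrations. After 4 days at 37 °C, viable cells counted by MTT.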

Series [17] relates to Human alphaherpesvirus 3. Put plainly: Antiviral activity against Varicella zoster virus. The format is functional, organism-based. In outline:
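VZV strain Oka and the TK− strain 07-1 were inoculated at 20 PFU onto confluent cell monolayers in the presence of varying compound concentrations. Plaque formation was recorded once complete in untreated infected controls.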

The subject of series [18] is Vesicular stomatitis virus. As to the kind of experiment: Antiviral activity against Vesicular stomatitis virus. The format is functional, organism-based.
In series [19] the test system is Coxsackievirus B4. As to the kind of experiment: Antiviral activity against Coxsackievirus B4. The format is functional, organism-based.

For `Cc1ccc(OCCn2ccc(=O)n(Cc3cc(C)ccc3C)c2=O)cc1`, the result in series [1], in series [2], in series [3], in series [4], in series [5] and in series [7] was inactive. The result in [8], in [9], in [10], in series [11], in series [12] and in series [14] was inactive. The outcome in [17], in [18] and in series [19] was inactive. Moreover, the half-maximal cytotoxic concentration (CC50) (commonly the concentration at which the toxic effect on the cells reaches its halfway point) in [6] was > 343 µM. In [13], the pKi (usually −log10 of the Ki, conventionally taken in molar units) is 5.00. In [15], the selectivity ratio is > 66. Further, the pEC50 (commonly −log10 of the EC50, conventionally taken in molar units) in [16] is 5.28.
Turning to `N#Cc1ccc(OCCn2ccc(=O)n(Cc3ccccc3)c2=O)cc1`, the outcome in series [1], in [2], in [3], in [4], in [5] and in [7] was inactive. Also, the result in [8], in series [9], in series [10], in [11], in series [12] and in [14] was inactive. Further, the outcome in [17], in series [18] and in series [19] was inactive. In addition, the midpoint of cytotoxicity in series [6], the CC50, lay at 166 µM. This compound also gave a negative-log Ki (pKi) in [13] of 4.29. Further, in series [15], the selectivity ratio came out at 3.9. Besides, the pEC50 in [16] was 4.37.
For the compound `Cc1ccc(OCCn2ccc(=O)n(C(C)c3ccccc3)c2=O)cc1` (stereo not given), the outcome in series [1], in series [2], in [3], in [4], in series [5] and in series [7] was inactive. Also, the outcome in [8], in series [9], in [10], in series [11], in [12] and in [14] was inactive. The outcome in series [17], in [18] and in series [19] was inactive. It took 132 µM to reach half-maximal cytotoxicity in [6] (CC50). The pKi in series [13] is 4.92. Besides, the selectivity ratio in series [15] worked out at 20. The pEC50 in series [16] was 5.19.
On to `Cc1ccc(OCCn2ccc(=O)n(Cc3cccc(C)c3)c2=O)cc1`, for which the result in series [1], in series [2], in series [3], in [4], in [5] and in series [7] was inactive. The result in [8], in series [9], in series [10], in [11], in series [12] and in series [14] was inactive. The result in [17], in [18] and in series [19] was inactive. For the same compound, in series [6], the CC50 is ≥ 38 µM. The compound also showed a pKi in [13] of 5.18. Further, in series [15], the selectivity ratio is ≥ 11. For the same compound, the negative logarithm of the EC50 (pEC50) in [16] was 5.47.
As to `Cc1cccc(OCCn2ccc(=O)n(Cc3ccccc3)c2=O)c1`, the result in series [1], in [2], in [3], in [4], in series [5] and in series [7] was inactive. The outcome in series [8], in series [9], in [10], in series [11], in series [12] and in series [14] was inactive. Further, the result in series [17], in [18] and in [19] was inactive. In addition, the CC50 in series [6] stood at 207 µM. Also, in series [13], the negative logarithm of the Ki (pKi) is < 4.00. In addition, in series [15], the selectivity ratio is 6.7. Moreover, the pEC50 in series [16] was 4.51.
Take `O=c1ccn(CCOc2ccc(Cl)cc2)c(=O)n1Cc1ccccc1`: the outcome in series [1], in [2], in series [3], in series [4], in series [5] and in series [7] was inactive. Also, the result in series [8], in series [9], in series [10], in series [11], in [12] and in series [14] was inactive. Further, the result in series [17], in series [18] and in [19] was inactive. The same compound returned a half-maximal cytotoxic concentration (CC50) in [6] of 36 µM. The pKi in series [13] is 4.66. In [16], the pEC50 is < 4.44.
`O=c1ccn(CCOc2ccc(-c3ccccc3)cc2)c(=O)n1Cc1ccccc1`: the result in [1], in [2], in series [3], in series [4], in [5] and in series [7] was inactive. The result in series [8], in series [9], in series [10], in [11], in series [12] and in [14] was inactive. Also, the outcome in series [17], in [18] and in series [19] was inactive. Besides, half-maximal cytotoxicity in [6] (CC50) was put at 31 µM. In series [13], this compound showed a pKi of 5.09. Also, the selectivity ratio in series [15] amounted to 3.8. Moreover, the pEC50 in series [16] was 5.08.
For `Cc1cc(C)cc(OCCn2ccc(=O)n(Cc3ccccc3)c2=O)c1`, the outcome in series [1], in [2], in series [3], in [4], in series [5] and in series [7] was inactive. Besides, the outcome in series [8], in series [9], in series [10], in series [11], in series [12] and in series [14] was inactive. The result in series [17], in [18] and in [19] was inactive. Besides, in series [6], the midpoint of cytotoxicity, the CC50, lay at 46 µM. Moreover, the pKi in series [13] is < 4.00. Also, the pEC50 in series [16] is < 4.34.
